Results published in ChEMBL document CHEMBL4402567, “Structure-Activity Relationship Studies on Diversified Salicylamide Derivatives as Potent Inhibitors of Human Adenovirus Infection” (J Med Chem, 2020).

Columns and labels:
Human adenovirus 5 [1] = test: Antiviral activity against Human adenovirus 5 infected in 293beta5 cells assessed as inhibition of plaque formation at 10 uM incubated for 7 days by GFP reporter gene assay relative to control; assay type: functional; conditions: Human mastadenovirus C, 293beta5, 168 h
Procedure, shortened: (§1)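 HAdV5-GFP plaque assay in 293β5 cells at low MOI. Inhibition is expressed as percent of the infected control, with single-dose screening at 10 μM. Compounds giving >90% inhibition went on to IC50 determination. Values are means ± SD of triplicate samples from three independent experiments.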

[2] = Cytotoxicity against human A549 cells assessed as reduction in cell viability after 48 hrs by alamar blue assay; assay type: cell-based
Human adenovirus 5 [3] = test: Antiviral activity against Human adenovirus 5 infected in 293beta5 cells assessed as inhibition of plaque formation incubated for 7 days by GFP reporter gene assay; assay type: functional, organism-based; conditions: Human mastadenovirus C, 293beta5, 168 h; procedure, shortened: as §1
[4] = Selectivity index, ratio of CC50 for cytotoxicity against human A549 cells to IC50 for antiviral activity against Human adenovirus 5 infected in 293beta5 cells assessed as inhibition of plaque formation after 7 days; assay type: toxicity, cell-based; conditions: read-out: Ratio CC50/IC50
Human adenovirus 5 [5] = test: Antiviral activity against Human adenovirus 5 infected in human A549 cells assessed as inhibition of viral entry at 50 uM after 48 hrs by GFP reporter gene based assay relative to control; assay type: functional; conditions: Human mastadenovirus C, A549, 48 h
Procedure, shortened: (§2)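 Entry assay in A549 epithelial cells infected with HAdV5-GFP at high MOI, with compound present throughout and 48 h incubation. GFP expression is the read-out.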

Human adenovirus 5 [6] = test: Antiviral activity against Human adenovirus 5 infected in human A549 cells assessed as inhibition of viral entry after 48 hrs by GFP reporter gene based assay; assay type: functional, organism-based; conditions: Human mastadenovirus C, A549, 48 h; procedure, shortened: as §2
Human adenovirus 5 [7] = test: Antiviral activity against Human adenovirus 5 infected in human A549 cells assessed as fold reduction in virus yield at 50 uM after 48 hrs endpoint dilution method relative to control; assay type: functional
Human adenovirus 5 [8] = test: Antiviral activity against Human adenovirus 5 infected in 293beta5 cells assessed as inhibition of viral replication at 10 uM measured immediately post infection by GFP reporter gene assay relative to control; assay type: functional; conditions: Human mastadenovirus C
Human adenovirus 5 [9] = test: Antiviral activity against Human adenovirus 5 infected in human A549 cells asssessed as inhibition of viral entry by measuring nuclear-associated viral genome level at 50 uM after 45 mins by RT-PCR analysis (reference value: 100.24 +/- 2.77%); assay type: functional; design: scale not given: the % may be the effect or the level left
Procedure, shortened: (§3)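 Nuclear HAdV genome levels in treated cells were quantified at 45 min post-infection and compared with DMSO-treated cells. […] Bars are means ± SD of triplicate samples.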

Human adenovirus 5 [10] = test: Antiviral activity against Human adenovirus 5 infected in human A549 cells assessed as inhibition of viral DNA replication by measuring number of viral DNA copies at 50 uM after 24 hrs by RT-qPCR analysis (reference value: 100 +/- 1.55%); assay type: functional; design: scale not given: the % may be the effect or the level left
Human adenovirus 5 [11] = test: Antiviral activity against Human adenovirus 5 infected in human A549 cells assessed as fold reduction in virus yield at 5 uM after 48 hrs endpoint dilution method relative to control; assay type: functional
Human adenovirus 5 [12] = test: Antiviral activity against Human adenovirus 5 infected in 293beta5 cells assessed as inhibition of viral infection at 5 uM preincubated for 60 mins followed by viral infection by GFP reporter gene assay relative to control; assay type: functional; conditions: Human mastadenovirus C
Human adenovirus 5 [13] = test: Antiviral activity against Human adenovirus 5 infected in 293beta5 cells assessed as inhibition of viral infection at 5 uM measured after 2 hrs post infection by gene assay relative to control; assay type: functional; conditions: Human mastadenovirus C, 293beta5, 2 h
Human adenovirus 5 [14] = test: Antiviral activity against Human adenovirus 5 infected in human A549 cells asssessed as inhibition of viral entry by measuring nuclear-associated viral genome level at 5 uM after 45 mins by RT-PCR analysis (reference value: 100.24 +/- 2.77%); assay type: functional; design: scale not given: the % may be the effect or the level left; procedure, shortened: as §3
Human adenovirus 5 [15] = test: Antiviral activity against Human adenovirus 5 infected in human A549 cells assessed as inhibition of viral DNA replication by measuring number of viral DNA copies at 5 uM after 24 hrs by RT-qPCR analysis (reference value: 100 +/- 1.55%); assay type: functional; design: scale not given: the % may be the effect or the level left
Human adenovirus 5 [16] = test: Antiviral activity against Human adenovirus 5 infected in human A549 cells assessed as inhibition of viral DNA replication at 5 uM after 24 hrs by RT-qPCR analysis relative to control; assay type: functional; conditions: Human mastadenovirus C, A549, 24 h

Structure (SMILES)	IC50 (Human adenovirus 5 [3]) [µM]	inhibition at 10 µM (Human adenovirus 5 [1]) [%]	CC50 at 48 h [2] [µM]	selectivity ratio at 168 h [4]	also measured
C[C@@H](NC(=O)c1cc(Cl)ccc1O)c1ccc(Cl)cc1	–	100	31.1	–	–
Cc1ccc(O)c(C(=O)Nc2cc(F)cc(C(F)(F)F)c2)c1	0.65	–	15.2	23.3	–
CC(C)[C@H](NC(=O)c1cc(Cl)ccc1O)C(=O)Nc1ccc(F)c(F)c1	2.96	–	95	32.1	–
O=C(Nc1cc(F)cc(C(F)(F)F)c1)c1cc(Cl)ccc1O	0.18	100	120	667	inhibition at 50 µM (Human adenovirus 5 [5]): 100%; IC50 (Human adenovirus 5 [6]): 2.23 µM; fold change (FC) (Human adenovirus 5 [7]): 989; inhibition at 10 µM (Human adenovirus 5 [8]): < 50%; Activity (Human adenovirus 5 [9]): 66.96%; Activity (Human adenovirus 5 [10]): 82.41%
O=C(Nc1cc(F)cc(C(F)(F)F)c1)c1cccc(Cl)c1	5.61	–	38.6	6.9	–
CN(Cc1ccc(F)cc1)C(=O)c1cc(Cl)ccc1O	–	0	–	–	–
O=C(Cc1cc(Cl)ccc1O)Nc1ccc([N+](=O)[O-])cc1Cl	–	0	–	–	–
C[C@H](NC(=O)c1cc(Cl)ccc1O)C(=O)Nc1ccc([N+](=O)[O-])cc1Cl	3.85	–	100	26	–
O=C(Nc1ccc([N+](=O)[O-])c(Cl)c1)c1cc(Cl)ccc1O	1	100	–	–	–
CC(C)[C@H](NC(=O)c1cc(Cl)ccc1O)C(=O)Nc1cc(C(F)(F)F)cc(C(F)(F)F)c1	0.4	–	30.9	77.4	–
O=C(N[C@@H](Cc1ccccc1)C(=O)Nc1ccc([N+](=O)[O-])cc1Cl)c1cc(Cl)ccc1O	7	100	15.2	–	–
O=C(NCc1ccc(C(F)(F)F)cc1F)c1cc(Cl)ccc1O	1.32	–	45.6	34.6	–
CC(C)[C@H](NC(=O)c1cc(Cl)ccc1O)C(=O)Nc1cc(F)cc(C(F)(F)F)c1	0.66	–	43	65.2	–
O=C(Nc1cc(F)cc(C(F)(F)F)c1)c1ccccc1O	1.07	–	16.3	15.2	–
C[C@H](NC(=O)c1cc(Cl)ccc1O)c1ccccc1	2.54	100	199	78.5	–
O=C(CNC(=O)c1cc(Cl)ccc1O)Nc1ccc([N+](=O)[O-])cc1Cl	2.43	100	129	53.2	–
O=C(Nc1cc(C(F)(F)F)cc(C(F)(F)F)c1)c1cc(Cl)ccc1O [IMD-0354]	0.06	100	4.1	68.3	–
O=C(Nc1cc([N+](=O)[O-])ccc1F)c1cc(Cl)ccc1O	0.31	100	8.1	26.2	–
C[C@@H](NC(=O)c1cc(Cl)ccc1O)c1ccccc1	–	100	84.6	–	–
O=C(Cc1cc(Cl)ccc1O)Nc1cc(F)cc(C(F)(F)F)c1	4.92	–	23.7	4.8	–
O=C(N[C@@H](Cc1ccccc1)C(=O)Nc1cc(C(F)(F)F)cc(C(F)(F)F)c1)c1cc(Cl)ccc1O	0.4	–	17.9	44.9	–
CS(=O)(=O)Nc1ccc(Cl)cc1C(=O)NCC(=O)Nc1ccc([N+](=O)[O-])cc1Cl	9.65	–	141	14.6	–
CC(C)(C)OC(=O)CC[C@H](NC(=O)c1cc(Cl)ccc1O)C(=O)Nc1ccc([N+](=O)[O-])cc1Cl	0.67	–	22.9	34.2	–
O=C(Nc1cc(F)cc(C(F)(F)F)c1)c1ccc(Cl)cc1O	0.11	–	20.6	187	inhibition at 50 µM (Human adenovirus 5 [5]): 100%; IC50 (Human adenovirus 5 [6]): 0.26 µM; fold change (FC) (Human adenovirus 5 [11]): 385; inhibition at 5 µM (Human adenovirus 5 [12]): > 50%; inhibition at 5 µM (Human adenovirus 5 [13]): > 50%; Activity (Human adenovirus 5 [14]): 54.74%; Activity (Human adenovirus 5 [15]): 68.17%
O=C(Nc1ccc([N+](=O)[O-])cc1Cl)c1cc(Cl)ccc1O [NICLOSAMIDE]	0.6	100	–	–	inhibition at 50 µM (Human adenovirus 5 [5]): 100%; IC50 (Human adenovirus 5 [6]): 1.22 µM; fold change (FC) (Human adenovirus 5 [11]): 82; Activity (Human adenovirus 5 [14]): 49.51%; Activity (Human adenovirus 5 [15]): 0.05%
O=C(NCc1cc(F)cc(C(F)(F)F)c1)c1cc(Cl)ccc1O	2.4	–	36.3	15.1	–
CC(C)[C@H](NC(=O)c1cc(Cl)ccc1O)C(=O)Nc1ccc([N+](=O)[O-])cc1Cl	0.45	100	200	444	IC50 (Human adenovirus 5 [6]): 11.2 µM; fold change (FC) (Human adenovirus 5 [7]): 213; inhibition at 10 µM (Human adenovirus 5 [8]): < 50%; Activity (Human adenovirus 5 [9]): 91.82%; Activity (Human adenovirus 5 [10]): 60.09%
CC[C@@H](C)[C@H](NC(=O)c1cc(Cl)ccc1O)C(=O)Nc1ccc([N+](=O)[O-])cc1Cl	0.16	–	20.2	128	IC50 (Human adenovirus 5 [6]): 2.5 µM; fold change (FC) (Human adenovirus 5 [11]): 10; inhibition at 5 µM (Human adenovirus 5 [12]): > 50%; inhibition at 5 µM (Human adenovirus 5 [13]): > 50%; Activity (Human adenovirus 5 [14]): 0.54%; Activity (Human adenovirus 5 [15]): 2.33%; inhibition at 5 µM (Human adenovirus 5 [16]): > 90%
O=C(Nc1ccc(F)c(F)c1)c1cc(Cl)ccc1O	0.27	100	8	29.6	–

The next lines start with results.

IC50 (Human adenovirus 5 [3]) [µM]	Structure (SMILES)	inhibition at 10 µM (Human adenovirus 5 [1]) [%]	CC50 at 48 h [2] [µM]	selectivity ratio at 168 h [4]	also measured
0.11	O=C(Nc1ccc([N+](=O)[O-])cc1)c1cc(Cl)ccc1O	–	–	–	inhibition at 50 µM (Human adenovirus 5 [5]): 100%; fold change (FC) (Human adenovirus 5 [11]): 137; inhibition at 5 µM (Human adenovirus 5 [12]): > 50%; inhibition at 5 µM (Human adenovirus 5 [13]): > 50%; Activity (Human adenovirus 5 [14]): 15.48%; Activity (Human adenovirus 5 [15]): 0.51%; inhibition at 5 µM (Human adenovirus 5 [16]): > 90%
1.4	O=C(NCc1ccc(C(F)(F)F)c(F)c1)c1cc(Cl)ccc1O	–	22.3	15.9	–
1.73	O=C(NCc1ccc(Cl)cc1Cl)c1cc(Cl)ccc1O	–	30.9	17.9	–
8.12	Cc1ccc(CNC(=O)c2cc(Cl)ccc2O)cc1	–	87.7	10.8	–
6.56	O=C(NCc1ccc([N+](=O)[O-])cc1)c1cc(Cl)ccc1O	–	175	26.7	–
2.56	O=C(NCc1ccc(F)cc1Cl)c1cc(Cl)ccc1O	–	30.9	12.1	–
3.57	O=C(NCc1ccc(Cl)cc1)c1cc(Cl)ccc1O	–	27.1	7.6	–
3.46	CC(C)(NC(=O)c1cc(Cl)ccc1O)c1ccc(F)cc1	100	> 200	> 57.8	–
2.59	O=C(NCc1ccc(C(F)(F)F)cc1)c1cc(Cl)ccc1O	–	23.9	9.2	–
3.94	O=C(NCCc1ccc(F)cc1)c1cc(Cl)ccc1O	–	154	39.1	–
1.4	O=C(NCc1ccc([N+](=O)[O-])cc1Cl)c1cc(Cl)ccc1O	100	51.4	36.7	–
3.02	C[C@@H](NC(=O)c1cc(Cl)ccc1O)c1ccc(F)cc1	100	> 200	> 66.2	–
